Hits are enriched below; roughly 3.5% of the tested compounds scored in any of these assays.
MrgX1 antag = human MrgX1 receptor antagonism, primary screen. Q96LB2. MRGX1-HEK293 calcium flux, Fluo-4, BAM8-22 antagonism; hits give low values. B-score at 10 µM. 310,000 compounds, 1.3% hits;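 active = calcium-response B-score plate-corrected more than 3 library SD below zero, starting fluorescence within 5 deviations, no agonist response on first addition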;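 also: peak minus trough fluorescence over baseline after final BAM8-22 challenge near maximal dose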
Target sequence (Q96LB2 whole entry, looked up): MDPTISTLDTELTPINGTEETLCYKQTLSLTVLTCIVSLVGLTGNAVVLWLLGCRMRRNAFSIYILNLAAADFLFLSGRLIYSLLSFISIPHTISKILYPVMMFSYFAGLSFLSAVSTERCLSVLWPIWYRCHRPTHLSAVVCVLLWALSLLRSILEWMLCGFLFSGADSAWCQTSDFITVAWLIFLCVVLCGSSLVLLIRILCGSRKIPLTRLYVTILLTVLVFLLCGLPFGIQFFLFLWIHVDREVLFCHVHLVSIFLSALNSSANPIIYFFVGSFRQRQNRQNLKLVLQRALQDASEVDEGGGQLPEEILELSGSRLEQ
MrgX1 PAM = human MrgX1 positive allosteric modulation, primary screen; 310,000 compounds, 0.63% hits; MrgX1-HEK293, Fluo-4 calcium flux, FDSS; hits give high values; B-score at 10 µM;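 active = plate-corrected calcium response at least 3 library SD above typical, normal starting fluorescence, not activating the receptor alone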;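 also: compound read alongside a low EC10 to EC30 dose of BAM8-22 agonist; peak minus trough fluorescence over baseline measured at the second addition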
MrgX1 ag = activates human MrgX1 receptor signaling | 310,000 compounds, 0.44% hits | B-score at 10 µM | Q96LB2 | MrgX1-HEK293 cells, Fluo-4 calcium fluorescence, agonist mode; hits give high values;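 active = calcium response B-score plate-corrected fluorescence ratio at least 3 library SD, with starting fluorescence B-score inside 5 SD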
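Assay system: stable human MrgX1 HEK293 cell line. Quantity: 15,000 cells per well. Schedule: cells plated overnight, dye loaded 0.5 h 37 °C, 0.5 h room temperature. Detection: Fluo-4 NW calcium-flux fluorescence, kinetic read. Read-out basis: peak-minus-minimum fluorescence over baseline, converted to B scores. Control set: positive and negative control wells on each plate.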
RGS4 inh = inhibitors of human RGS4; P49798; HEK293 M3R/RGS4 inducible, Fluo-4 calcium flux; hits give high values; triggered by carbachol at its EC20; B-score at 10 µM; 310,000 compounds, 0.45% hits; AID 463165;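 active = B-score, a plate-corrected calcium signal, over three deviations above library mean, with baseline fluorescence within five deviations of library mean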;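 also: RGS4 expression induced by doxycycline in cells with stable M3 receptor; B-score is computed from the integrated fluorescence ratio over baseline after carbachol; higher B-score means a larger calcium signal and so more RGS4 inhibition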
Target sequence (P49798 whole entry, looked up): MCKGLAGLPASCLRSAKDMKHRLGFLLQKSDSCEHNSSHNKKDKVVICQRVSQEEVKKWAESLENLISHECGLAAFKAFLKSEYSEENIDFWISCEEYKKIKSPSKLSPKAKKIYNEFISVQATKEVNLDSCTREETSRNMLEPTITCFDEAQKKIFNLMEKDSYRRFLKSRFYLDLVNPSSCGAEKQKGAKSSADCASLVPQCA
RGS4 pot = RGS4 potentiation or activation. HEK293 M3R/inducible RGS4, carbachol calcium flux Fluo4; hits give low values. AID 463111. B-score at 10 µM. 310,000 compounds, 0.92% hits;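 active = B-score of the integrated calcium signal more than 4 SD below the library mean, with starting fluorescence not abnormally high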;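 also: negative B-score means reduced calcium response which marks RGS4 activation or potentiation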
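test system = HEK293 cells with stable M3R and inducible RGS4 | schedule = recording 10 s baseline at 1 Hz, 100 s post-agonist | technique = Fluo4-AM (2 µM) calcium-flux fluorescence, kinetic read | measure = Agonist-evoked peak-minus-minimum fluorescence over baseline, integrated ratio, B score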
MrgX1 antag conf = reconfirmed antagonist of human MrgX1 receptor signaling | 2,300 compounds, 19% hits | remaining BAM8-22 calcium response % of control (hits give low values), % at 10 µM | shares compounds with MrgX1 antag | AID 602420 | MrgX1-HEK293, BAM8-22 calcium flux, Fluo-4; hits give low values;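 active = remaining agonist calcium response no higher than 100% minus 3 SD of agonist-only control wells, with starting fluorescence near control levels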;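 also: agonist BAM8-22 given at a near maximal EC90 to ECmax level; peak minus minimum fluorescence divided by baseline after agonist addition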
HEK293 Ca flux = activity in parental HEK293 cells lacking MrgX1; Fluo-4 calcium fluorescence, FDSS; 4,000 compounds, 2% hits; fluorescence ratio F(max-min)/F0 at 10 µM; AID 624111; shares compounds with MrgX1 antag;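 active = duplicate-averaged calcium fluorescence ratio at least three times the standard deviation of buffer wells, a nonspecific response in parental cells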
HEK293 Ca counter = counter-screen for MrgX1 allosteric activators: effect in parental HEK293 cells; fluorescence ratio F(max-min)/F0 at 10 µM; AID 624114; parental HEK293 calcium flux, Fluo-4 fluorescence ratio; hits give high values; shares compounds with MrgX1 antag; 4,000 compounds, 0.4% hits;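 active = calcium fluorescence ratio, averaged over duplicates, at least 3 SD of the buffer-well ratio, meaning a nonspecific response in receptor-free cells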;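 also: untransfected parental HEK293 lacking MrgX1 used as counterscreen for MrgX1 allosteric activators; fluorescence change taken during the second addition on a kinetic imager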
HEK293 Ca cntr2 = activity in parental HEK293 cells lacking MrgX1 receptor | shares compounds with MrgX1 antag | Fluo-4 calcium fluorescence (FDSS); hits give high values | fluorescence ratio F(max-min)/F0 at 10 µM | 4,000 compounds, 8.7% hits | AID 624115;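 active = calcium fluorescence ratio at least three times the spread of buffer wells, meaning a non-specific response in parental cells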
* marks the source's active call; other numbers are inactive results; i = inactive; · = not tested or not shown.

SMILES | MrgX1 antag | MrgX1 PAM | MrgX1 ag | RGS4 inh | RGS4 pot | MrgX1 antag conf | HEK293 Ca flux | HEK293 Ca counter | HEK293 Ca cntr2
CCOc1c(Nc2ccc(C(C)C)cc2)c(=O)c1=O | i | i | i | i | i | · | · | · | ·
Cc1cc(C)c(NC(=S)N(CCCN2CCOCC2)Cc2cccnc2)c(C)c1 | i | i | i | i | i | · | · | · | ·
O=C(OCC(O)COc1ccccc1)c1ccc([N+](=O)[O-])cc1 (stereo not given) | i | i | i | i | i | · | · | · | ·
COc1ccc(NS(=O)(=O)c2cc3c(cc2C)NC(=O)CO3)c(OC)c1 | -4.91* | i | i | i | i | i | i | i | i
Cc1cc(C)n2nc3ccccc3c2n1 | i | i | i | i | i | · | · | · | ·
COc1ccc(-n2c(Cc3cccn3C)nnc2SCC(=O)Nc2ccc(C)c(Cl)c2)cc1 | -4.8* | i | i | i | i | i | i | i | i
CCOC(=O)c1ccc(NC(=O)c2ccc(C)c(S(=O)(=O)N3CCOCC3)c2)cc1 | -10.9* | i | i | i | i | 21.3%* | i | i | i
CCN(CC)S(=O)(=O)c1ccc2oc(C(=O)O)c(C)c2c1 | i | i | i | i | i | · | · | · | ·
Cn1ccnc1SCC(=O)Nc1ccc(Br)cc1C(F)(F)F | -5.87* | i | i | i | i | i | i | i | i
Cc1noc(NS(=O)(=O)c2ccc(NC(=O)c3ccc(N4C(=O)c5ccccc5C4=O)cc3)cc2)c1C | i | i | i | i | i | · | · | · | ·
CCN1CCc2nc3sc(C(=O)N4CCc5ccccc5C4)c(N)c3cc2C1 | i | i | i | i | i | · | · | · | ·
CCSc1nsc(NC(=O)Nc2ccc(F)cc2F)n1 | i | i | i | i | i | · | · | · | ·
O=C(Nc1ccccc1F)c1ccc(C(=O)c2ccccc2)cc1 | -5.63* | i | i | i | i | 84.5%* | i | i | i
Cc1ccccc1-n1c(=O)cc(N2CCCCCC2)[nH]c1=O | -6.01* | i | i | i | i | i | i | i | i
O=C(NC1CCCC1)C(c1ccc(Cl)cc1)N1CCc2ccccc21 (stereo not given) | -4.8* | i | i | i | i | i | i | i | i
CCOc1ccc2oc(=O)cc(CN3CCOCC3)c2c1 | -7.27* | i | i | i | i | i | i | i | i
COc1ccc2[nH]c3c(c2c1)CCNC3C1CC=C(C)CC1 (stereo not given) | -8.92* | i | i | i | i | i | i | i | i
Cc1cc(C)c(NC(=O)Cc2ccc(-n3cccc3)cc2)c(C)c1 | -5.46* | i | i | i | i | i | i | i | i
O=C(Nc1nc(-c2ccccc2)cs1)c1ccc(=O)[nH]c1 | -4.75* | i | i | i | i | i | i | i | i
Oc1c(/C=N/c2ccccn2)sc2ccccc12 | -6.72* | i | i | i | i | 68.9%* | i | i | i
Cc1cccc(OCCCC(=O)NC2CCCCC2)c1 | -6.74* | i | i | i | i | i | i | i | i
CNC(=O)c1ccccc1-c1ccccc1 | -5.33* | i | i | i | i | i | i | i | i
CCc1noc(C)c1C(=O)NNC(=O)COc1ccc(Br)cc1 | i | i | i | i | i | · | · | · | ·
Cc1nc(SCC(=O)Nc2ccc3c(c2)OCCO3)c2oc3ccccc3c2n1 | -7.5* | i | i | i | i | i | i | i | i
Cc1ccccc1C(=O)N(Cc1cccs1)C1CCS(=O)(=O)C1 (stereo not given) | i | i | i | i | i | · | · | · | ·
SMILES | MrgX1 antag | MrgX1 PAM | MrgX1 ag | RGS4 inh | RGS4 pot | MrgX1 antag conf | HEK293 Ca flux | HEK293 Ca counter | HEK293 Ca cntr2
CCOC(OCC)c1cn(Cc2ccc3c(c2)C(=O)c2ccccc2C3=O)nn1 | i | i | i | i | i | · | · | · | ·
O=C(Nc1cccnc1)c1ccc(COc2ccccc2Br)cc1 | -7.38* | i | i | i | i | i | i | i | i
Cc1ccc(NC(=O)/C=C/C(=O)O)c([N+](=O)[O-])c1 | i | i | i | i | i | · | · | · | ·
CCN(CC)CCn1c2c(c(SCC(=O)Nc3ccc(F)c(F)c3)nc1=O)CCC2 | -9.54* | i | i | i | i | i | i | i | i
Cc1ccc(S(=O)(=O)N2CCN(C(=O)COC(=O)CNC(=O)c3ccc(Cl)cc3Cl)CC2)cc1 | i | i | i | i | i | · | · | · | ·
Cc1csc(Sc2nc3c(c(=O)[nH]c(=O)n3C)n2Cc2ccccc2Cl)n1 | -8.75* | i | i | i | i | i | i | i | i
CCCCCc1nnc(NC(=O)c2ccc(N3CCCC3=O)cc2)s1 | i | i | i | i | i | · | · | · | ·
COc1ccc(CCC(=O)NCC(c2ccco2)N2CCc3ccccc32)cc1 (stereo not given) | i | i | i | i | i | · | · | · | ·
CCc1cc(=O)oc2cc(OC(C)=O)cc(OC(C)=O)c12 | -8.31* | i | i | i | i | i | i | i | i
Cc1cc(NC(=O)Cc2c(F)cccc2Cl)no1 | i | i | i | i | i | · | · | · | ·
O=C(O)c1cc(-c2ccc3c(c2)OCCO3)n[nH]1 | i | i | i | i | i | · | · | · | ·
O=C(O)c1ccc(N2CCN(Cc3ccc4c(c3)OCO4)CC2)c([N+](=O)[O-])c1 | i | i | i | i | i | · | · | · | ·
C=C(C)COc1ccc(-c2nc(N)ncc2Oc2ccccc2OC)c(O)c1 | i | i | i | · | · | · | · | · | ·
CCOC(=O)C1=C(C)NC(=S)NC1c1ccc(-c2ccc(Cl)cc2)o1 (stereo not given) | -4.83* | i | i | i | i | i | i | i | i

Screening results from PubChem.
